Results: ChEMBL document CHEMBL4513216, “Probing the Open Global Health Chemical Diversity Library for Multistage-Active Starting Points for Next-Generation Antimalarials” (ACS Infect Dis, 2020)

Assay: Toxicity liver stage against HepG2, at 10uM
Type: cell-based
Parameters: test concentration 10 uM, cell line HepG2-A16-CD81EGFP
Settings: human, HepG2-A16-CD81EGFP cells; read-out: INHIBITION
How it was run: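 Uninfected HepG2-A16-CD81EGFP cells, 3 × 10^3 per well, 1536-well, plated on prespotted compound at 10 μM final, parasite-free screening media added to match infected plates; puromycin 10 μM positive, DMSO 0.5% negative; run in parallel with 48 h PbLuc assay at 37 °C, 5% CO2; viability by CellTiter-Glo luminescence, normalized to controls.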

SMILES | cytotoxicity at 10 µM [%]
COc1cccc(CN2CC(O)CN(C(=O)C3CCC3)CC2=O)c1OC (stereo not given) | 4.43
Cc1cccnc1NC(=O)C1(n2cnnn2)CCCCC1 | -2.43
Cc1cc(NC(=O)Cn2ncc(SCC(N)=O)c(Cl)c2=O)ccc1Br | 15.3
O=C(c1nc2c(s1)CCCN2C(=O)C1CC1)N1CCOCC1 | 4.96
c1cnc(N2CCO[C@H]3[C@H](OCCN4CCOCC4)CC[C@@H]32)nc1 | -10.2
Cc1c(C)n(Cc2ccccn2)c2nc3c(c(N)c12)CCCCCC3 | 9.15
CCN1CCN(S(=O)(=O)c2cc(C)c(Cl)cc2C)CC1 | -3.89
Oc1ccc(Cl)cc1CNCc1ccccc1Cl | -0.0124
Cc1noc(COCC(=O)N2CCCC(c3nccs3)C2)n1 (stereo not given) | 0.172
COCCOCC(=O)NC(C#N)c1cc(Cl)cc(Cl)c1 (stereo not given) | 8.31
CC(NC(=O)c1cccs1)C(=O)NS(=O)(=O)c1cccc(C#N)c1 (stereo not given) | -7.23
CCC(O)CN1CCN(C(=O)c2csc(COC)n2)CC1 (stereo not given) | 7.72
CC(=O)NCCNC(=O)c1cc(C)ccc1SC1CCCC1 | -41.5
Cc1ccc(C2COCCN2C(=O)c2ccc(CN(C)C)cc2)o1 (stereo not given) | 0.692
c1cncc(CN2CCCC3(COCCN(c4nccs4)C3)C2)c1 (stereo not given) | -80.4
Cc1nc(NCC2CC2)nc2c1COCC21CCN(C(=O)C(C)(C)C)C1 (stereo not given) | -77.8
COC(C)(C)C(=O)N[C@H]1CN(c2nccnc2N(C)C)C[C@@H]1C(C)C | 4.24
CCCOC1CCCN(c2ncnc3c2CCN(C(=O)C2CC2)C3)C1 (stereo not given) | 4.84
O=C(NCc1ccc(Cl)s1)c1cc(CN2CCCC(O)C2)on1 (stereo not given) | -52.3
O=c1cc(-c2cc(O)cc(CCC3CCCCN3)c2)cc[nH]1 (stereo not given) | 0.749
CCCc1cncnc1N1CCC(NCCc2ccc(O)cc2)CC1 | 2.47
CNS(=O)(=O)c1ccc(CN2CCN3CCNC(=O)C3C2)cc1 (stereo not given) | -6.22
CCc1nccn1CCC(=O)N1CC(=O)N(c2ccccc2C)CC1C (stereo not given) | -15

SMILES | cytotoxicity at 10 µM [%]
Cc1ccsc1CNc1ccccc1C(=O)N1CCNC(=O)C1 | -1.68
Cc1nn(C)c2nc(N3CCCC3c3nccs3)sc12 (stereo not given) | -2.87
CSCC(=O)N[C@H]1CC[C@H](Nc2nccc(-c3cccnc3)n2)C1 | 9.87
CC(C)CN1C(=O)CC[C@H]2CN(C(=O)c3ncc[nH]3)CC[C@H]21 | 5.09
CCN(CC)S(=O)(=O)c1csc(C(=O)N2CCC(C(N)=O)CC2)c1 | -43.9
Cc1ccc(-c2cc(C(=O)NCCC3=CCCCC3)[nH]n2)o1 | -55.1
Cc1cc(C[S+]([O-])CC(=O)NCc2cccc(Cl)c2)no1 (stereo not given) | -1.56
CCc1nnc2n1CCN(C(=O)CN(CC)CC)C2 | -3.14
COC(=O)CCNC(=O)c1nnn(-c2ccc(C)cc2)c1C1CC1 | -0.121
Cc1nc(C)n(CC2CN(CCCOc3ccccc3)CCO2)n1 (stereo not given) | -0.924
CCN(Cc1cccc(C)c1)Cn1nc(C)c2c(C)onc2c1=O | -1.03
Cc1ccc(-c2nc(CN3CCOC(Cn4cccn4)C3)co2)cc1 (stereo not given) | -5.3
O=C(Cc1ccc2c(c1)CCO2)N1CCCC1c1noc(C2CC2)n1 (stereo not given) | -7.71
CN(C)c1ccc(CNc2cncc(-n3cccn3)n2)cc1 | -7.31
O=C(NCCc1cccnc1)N1CCCC1c1ccsc1 (stereo not given) | -6.82
Cc1cc(CN(C)C(=O)NC2CCN(Cc3ccccc3)C2)no1 (stereo not given) | -0.421
Cc1nc(CN(C)C2CCN(Cc3ccno3)C2)no1 (stereo not given) | 2.07
COc1cccc(-c2noc(C3CCN(Cc4cccs4)C3)n2)c1 (stereo not given) | -0.192
COCCN1CCC2(CCCN(C(=O)c3cncn3C)C2)CC1 | -1.4
O=C(c1ccccc1)N1CCC[C@]2(C[C@@H](OCc3ccccn3)CO2)C1 | -67.5
CCOc1ccccc1CN1CCc2nc3ccsc3c(=O)n2CC1 | -5.81
CC(C)=CCN1C(=O)[C@@H]2CC[C@H]1CN(c1ncccc1C(N)=O)C2 | 6.13
